# Results from ChEMBL document CHEMBL4433203, “Design, synthesis, and evaluation of isoflavone analogs as multifunctional agents for the treatment of Alzheimer's disease” (Eur J Med Chem, 2019).
# pIC50: −log10 of the molar value. Active and inactive are the calls of the source. The rule behind the calls is not given here.
# Columns and labels:
# [1] = Log BB, ratio of Cmax in brain to blood in ICR mouse at 30 mg/kg, po measured upto 48 hrs by LCMS/MS method; format: ADME, organism-based; conditions: read-out: logBB (converted)
# [2] = target: T1, Histamine H3 receptor (Homo sapiens, UniProt Q9Y5N1); assay: Inhibition of human H3R expressed in methylhistamine-induced human H3-bla U2OS cells incubated for 30 mins by beta-lactamase complementation technology; format: cell-based; conditions: read-out: IC50
# T1 sequence (Q9Y5N1 whole entry, the tested form may be a part): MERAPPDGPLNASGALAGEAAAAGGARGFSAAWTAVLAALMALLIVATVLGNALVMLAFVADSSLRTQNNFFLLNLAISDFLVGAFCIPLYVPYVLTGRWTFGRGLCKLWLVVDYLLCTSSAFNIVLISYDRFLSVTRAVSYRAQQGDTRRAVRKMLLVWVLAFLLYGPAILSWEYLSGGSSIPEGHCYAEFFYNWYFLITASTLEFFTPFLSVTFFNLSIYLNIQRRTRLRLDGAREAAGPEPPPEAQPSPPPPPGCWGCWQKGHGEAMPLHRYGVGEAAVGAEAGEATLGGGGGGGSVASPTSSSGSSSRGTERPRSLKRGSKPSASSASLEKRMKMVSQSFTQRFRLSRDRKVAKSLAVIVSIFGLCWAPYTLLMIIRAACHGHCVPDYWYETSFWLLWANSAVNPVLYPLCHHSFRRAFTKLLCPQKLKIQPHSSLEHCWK
# How it was run: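 H3-bla U2OS cells co-express human H3R-Gal4-VP16 (TEV site) and β-arrestin/TEV protease with a UAS-β-lactamase reporter. IC50 came from log concentration-inhibition curves. Triplicates, three independent experiments.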
# [3] = AUC (0 to t) in ICR mouse at 30 mg/kg, po measured upto 48 hrs by LCMS/MS method; format: ADME, organism-based; design: time < 48 hr, dose 30 mg/kg, route oral; conditions: in vivo
# [4] = system: Mus musculus; assay: Antialzheimer activity in ICR mouse model of scopolamine-induced cognitive deficit assessed as reduction scopolamine-induced error times at 10 to 30 mg/kg, po treated for 1 hr followed by scopolamine challenge for 30 mins by step-down passive avoidance test; format: functional, organism-based
# How it was run: (§1)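 ICR mice, six weeks old, 18-22 g, either sex, n = 15/group. […] Step-down test used foot shock of 20 V, 0.5 mA, 2 s, with a training trial and a test 24 h later. Read-outs were latency to first step-down and number of shocks in 5 min. Mean ± SEM.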
# [5] = Acute toxicity ICR mouse assessed as mortality at 0 to 1000 mg/kg, po measured up to 14 days; format: organism-based; conditions: in vivo, 336 h
# How it was run: (§2)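 Male ICR mice (22 days, 20–22 g), n = 5 per group, chow and water ad libitum, 12 h light/dark cycle. Single oral dose of 0, 100, 200, 500 or 1000 mg/kg in 0.5% CMC-Na. Observed continuously for the first 4 h, intermittently over the next 24 h, then occasionally to 14 days. Euthanized on day 14.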
# [6] = Acute toxicity ICR mouse assessed as effect on body weight change at 0 to 1000 mg/kg, po measured up to 14 days; format: organism-based; conditions: in vivo, 336 h; how it was run: as §2
# [7] = system: Mus musculus; assay: Effect on error times in ICR mouse model of scopolamine-induced cognitive deficit during training stage at 10 to 30 mg/kg, po treated for 1 hr followed by scopolamine challenge for 30 mins by step-down passive avoidance test; format: ADME, organism-based; conditions: in vivo; how it was run: as §1
# [8] = system: Mus musculus; assay: Effect on latency time in ICR mouse model of scopolamine-induced cognitive deficit during training stage at 10 to 30 mg/kg, po treated for 1 hr followed by scopolamine challenge for 30 mins by step-down passive avoidance test; format: ADME, organism-based; conditions: in vivo; how it was run: as §1
# [9] = system: SH-SY5Y; assay: Neuroprotective activity against copper-induced cytotoxicity in human SH-SY5Y cells expressing APP Swedish mutant assessed as increase in cell viability at 10 uM pre-incubated for 2 hrs followed by copper addition and measured after 24 hrs by MTT assay; format: functional, cell-based
# [10] = Acute toxicity ICR mouse assessed as induction of macroscopic abnormalities in liver at 0 to 1000 mg/kg, po measured after 14 da; format: organism-based; conditions: in vivo; how it was run: as §2
# [11] = system: H3R; assay: Selectivity index, ratio of CC50 for human SH-SY5Y cells to IC50 for inhibition of human H3R expressed in methylhistamine-induced human H3-bla U2OS cells; format: toxicity, cell-based; conditions: read-out: Ratio CC50/IC50
# How it was run: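 For IC50, H3-bla U2OS cells (human H3R–Gal4-VP16 plus β-arrestin/TEV, β-lactamase reporter) were seeded for 18 h. Compound was added for 30 min, then 400 nM methylhistamine (stock) for 5 h and FRET-B/G substrate for 2 h. Read 460/530 nm, triplicate per concentration, IC50 from log curves.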
# [12] = system: BuChE; assay: Selectivity index, ratio of CC50 for human SH-SY5Y cells IC50 for mouse plasma BuChE; format: toxicity
# How it was run: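 SI is CC50 in SH-SY5Y divided by BuChE IC50. […] For IC50, mouse plasma BuChE was preincubated 30 min at 37 °C with DTNB and compound in 0.05 M PBS pH 8.0. Butyrylthiocholine iodide was added and A412 read; IC50 taken from log concentration–inhibition curves.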
# [13] = target: Cholinesterase (Mus musculus, UniProt Q03311); assay: Inhibition of mouse plasma BuChE using S-butyrylacetylthiocholine iodide as substrate measured after 30 mins by Ellman's method relative to control; conditions: read-out: IC50
# Chain of Cholinesterase (Q03311 whole entry): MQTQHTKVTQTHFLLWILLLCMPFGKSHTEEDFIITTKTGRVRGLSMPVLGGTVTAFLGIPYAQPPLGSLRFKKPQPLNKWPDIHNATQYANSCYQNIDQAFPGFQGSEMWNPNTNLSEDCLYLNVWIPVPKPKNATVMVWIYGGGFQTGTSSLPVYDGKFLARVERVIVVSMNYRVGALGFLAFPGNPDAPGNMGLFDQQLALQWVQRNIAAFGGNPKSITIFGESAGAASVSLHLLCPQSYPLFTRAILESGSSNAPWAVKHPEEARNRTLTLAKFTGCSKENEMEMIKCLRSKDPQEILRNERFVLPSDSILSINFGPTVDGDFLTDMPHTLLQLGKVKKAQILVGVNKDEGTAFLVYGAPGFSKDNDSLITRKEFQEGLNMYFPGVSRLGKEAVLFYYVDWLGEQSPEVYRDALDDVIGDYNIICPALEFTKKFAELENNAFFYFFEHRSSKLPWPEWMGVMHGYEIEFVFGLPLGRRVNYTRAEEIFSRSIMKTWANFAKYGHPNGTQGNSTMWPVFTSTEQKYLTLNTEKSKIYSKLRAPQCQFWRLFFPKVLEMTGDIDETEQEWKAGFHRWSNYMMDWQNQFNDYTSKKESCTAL
# [14] = Half life in ICR mouse at 30 mg/kg, po measured upto 48 hrs by LCMS/MS method; format: ADME, organism-based; conditions: in vivo
# [15] = Cmax in ICR mouse brain at 30 mg/kg, po measured after 40 mins by LCMS/MS method; format: ADME, organism-based; design: dose 30 mg/kg, route oral
# How it was run: (§3)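 ICR mice got a single oral dose of 30 mg/kg. At 40 min they were sacrificed and plasma and brain collected. Compound in both was quantified by LC-MS/MS. Log BB is the log of the brain-to-blood concentration ratio. Methods state n = 5, table footnote n = 6. Mean ± SEM.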
# [16] = Plasma concentration in ICR mouse at 30 mg/kg, po measured after 40 mins by LCMS/MS method; format: ADME, organism-based; how it was run: as §3
# [17] = Cmax in ICR mouse at 30 mg/kg, po measured upto 48 hrs by LCMS/MS method; format: ADME, organism-based; design: dose 30 mg/kg, route oral; conditions: in vivo
# [18] = Acute toxicity ICR mouse assessed as effect on drinking behavior at 0 to 1000 mg/kg, po measured up to 14 days; format: organism-based; conditions: in vivo, 336 h; how it was run: as §2
# [19] = system: AChE; assay: Selectivity index, ratio of CC50 for human SH-SY5Y cells to IC50 for inhibition of mouse brain AChE
# [20] = target: T1, Histamine H3 receptor; assay: Inhibition of human H3R expressed in methylhistamine-induced human H3-bla U2OS cells at 10 uM incubated for 30 mins by beta-lactamase complementation technology relative to control; format: cell-based
# [21] = system: Mus musculus; assay: Antialzheimer activity in ICR mouse model of scopolamine-induced cognitive deficit assessed as scopolamine-induced latency time at 10 to 30 mg/kg, po treated for 1 hr followed by scopolamine challenge for 30 mins by step-down passive avoidance test (reference value: 5 secs); format: functional; how it was run: as §1
# [22] = Tmax in ICR mouse at 30 mg/kg, po measured upto 48 hrs by LCMS/MS method; format: ADME, organism-based; conditions: in vivo
structure (smiles),measurement,setting,value
CCN(C)CCCCOc1ccc2c(=O)c(-c3ccc(OCCN4CCCCC4)cc3)coc2c1,Kp at 48 h,[1],17.4
same,pIC50,[2],6.57
same,AUC(0-t) at 48 h,[3],325 ng·h/mL
same,Activity,[4],Dose-dependent effect
same,Activity,[5],Non-Toxic
same,Activity,[6],Non-Toxic
same,Activity,[7],Non-Toxic
same,Activity,[8],Non-Toxic
same,Activity,[9],Active
same,Activity,[10],Non-Toxic
same,selectivity ratio,[11],> 370
same,selectivity ratio,[12],> 34.6
same,pIC50,[13],5.54
same,half-life,[14],13.9 h
same,Cmax,[15],762 ng/mL
same,concentration at 40 min,[16],47.2 ng/mL
same,Cmax,[17],52 ng/mL
same,Activity,[18],Non-Toxic
same,selectivity ratio,[19],> 1230
same,inhibition,[20],75.2%
same,Time,[21],53 s
same,Tmax,[22],0.65 h
